Reference: ChEMBL document CHEMBL1153560, “In vitro activities of doripenem and six comparator drugs against 423 aerobic and anaerobic bacterial isolates from infected diabetic foot wounds” (2008)
≈ marks a conversion by molar mass, not a printed value.

How the values were obtained:
Type in all cases: functional
Escherichia coli [1] = assay: Antibacterial activity against Escherichia coli isolated from patient with diabetic foot infection assessed as percent resistant isolates after 18 to 24 hrs by broth microdilution method
Procedure, shortened: (§1)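 Aerobes subcultured on Trypticase soy blood agar, then broth microdilution in cation-adjusted Mueller-Hinton broth. Trays prepared in-house with twofold dilutions and stored at −70°C. Overnight colonies suspended to about 5 × 10^5 CFU/ml final. Read after 18 to 24 h at 37°C. QC strains included S. aureus ATCC 29213 and E. coli ATCC 25922.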

Klebsiella oxytoca [2] = assay: Antibacterial activity against Klebsiella oxytoca isolated from patient with diabetic foot infection assessed as percent resistant isolates after 18 to 24 hrs by broth microdilution method; procedure, shortened: as §1
Proteus vulgaris = assay: Antibacterial activity against Proteus vulgaris isolated from patient with diabetic foot infection assessed as percent resistant isolates after 18 to 24 hrs by broth microdilution method; procedure, shortened: as §1
[3] = test system: Staphylococcus haemolyticus; assay: Antibacterial activity against Staphylococcus haemolyticus isolated from patient with diabetic foot infection after 18 to 24 hrs by broth microdilution method
Streptococcus pyogenes = assay: Antibacterial activity against Streptococcus pyogenes isolated from patient with diabetic foot infection after 18 to 24 hrs by broth microdilution method
Procedure, shortened: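 Streptococcal isolates were subcultured on Trypticase soy blood agar. Broth microdilution used cation-adjusted Mueller-Hinton broth with lysed horse blood, in in-house trays of serial twofold drug dilutions stored at −70°C. Overnight colonies were suspended to a final inoculum of approximately 5 × 10^5 CFU/ml. MIC was read after 18 to 24 h incubation at 37°C.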

[4] = test system: Staphylococcus haemolyticus; assay: Antibacterial activity against Staphylococcus haemolyticus isolated from patient with diabetic foot infection assessed as percent resistant isolates after 18 to 24 hrs by broth microdilution method
Escherichia coli [5] = assay: Antibacterial activity against Escherichia coli isolated from patient with diabetic foot infection after 18 to 24 hrs by broth microdilution method
Procedure, shortened: (§2)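 Isolates were subcultured on Trypticase soy blood agar and tested by broth microdilution in cation-adjusted Mueller-Hinton broth. In-house trays of twofold drug dilutions were stored at −70°C. Overnight colonies gave a final inoculum of about 5 × 10^5 CFU/ml. Plates were read after 18 to 24 h at 37°C.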

Klebsiella aerogenes = assay: Antibacterial activity against Enterobacter aerogenes isolated from patient with diabetic foot infection after 18 to 24 hrs by broth microdilution method; procedure, shortened: as §2
Klebsiella oxytoca [6] = assay: Antibacterial activity against Klebsiella oxytoca isolated from patient with diabetic foot infection after 18 to 24 hrs by broth microdilution method; procedure, shortened: as §2
Klebsiella pneumoniae = assay: Antibacterial activity against Klebsiella pneumoniae isolated from patient with diabetic foot infection after 18 to 24 hrs by broth microdilution method; procedure, shortened: as §2
Corynebacterium jeikeium [7] = assay: Antibacterial activity against Corynebacterium jeikeium isolated from patient with diabetic foot infection after 48 hrs by broth microdilution method
Procedure, shortened: (§3)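 Isolates were subcultured on Trypticase soy blood agar. Broth microdilution used cation-adjusted Mueller-Hinton broth with lysed horse blood, in-house trays of twofold drug dilutions stored at −70°C. Colonies from overnight growth gave a final inoculum of about 5 × 10^5 CFU/ml. Trays were read after 18 to 24 h at 37°C, up to 48 h for some strains.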

Corynebacterium xerosis [8] = assay: Antibacterial activity against Corynebacterium xerosis isolated from patient with diabetic foot infection after 48 hrs by broth microdilution method; procedure, shortened: as §3
Staphylococcus aureus = assay: Antibacterial activity against methicillin-resistant Staphylococcus aureus isolated from patient with diabetic foot infection after 18 to 24 hrs by broth microdilution method
Procedure, shortened: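 Isolates grown on Trypticase soy blood agar, then tested by broth microdilution in unsupplemented cation-adjusted Mueller-Hinton broth. In-house trays held serial twofold drug dilutions and were stored at −70°C. Overnight colonies were suspended to a final inoculum near 5 × 10^5 CFU/ml, and trays read after 18–24 h at 37°C. QC strains: S. aureus ATCC 29213, E. coli ATCC 25922.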

Corynebacterium jeikeium [9] = assay: Antibacterial activity against Corynebacterium jeikeium isolated from patient with diabetic foot infection assessed as percent resistant isolates after 48 hrs by broth microdilution method
Procedure, shortened: (§4)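 Isolates subcultured on Trypticase soy blood agar. Broth microdilution in cation-adjusted Mueller-Hinton broth with lysed horse blood, using in-house twofold dilution trays stored at −70°C. Inoculum from overnight colonies at about 5 × 10^5 CFU/ml final. Read after 18 to 24 h at 37°C, up to 48 h for some Corynebacterium strains.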

[10] = test system: Corynebacterium urealyticum; assay: Antibacterial activity against Corynebacterium urealyticum isolated from patient with diabetic foot infection assessed as percent resistant isolates after 48 hrs by broth microdilution method; procedure, shortened: as §4
Corynebacterium striatum = assay: Antibacterial activity against Corynebacterium striatum isolated from patient with diabetic foot infection assessed as percent resistant isolates after 48 hrs by broth microdilution method; procedure, shortened: as §4
Corynebacterium accolens = assay: Antibacterial activity against Corynebacterium accolens isolated from patient with diabetic foot infection assessed as percent resistant isolates after 48 hrs by broth microdilution method; procedure, shortened: as §4
Corynebacterium xerosis [11] = assay: Antibacterial activity against Corynebacterium xerosis isolated from patient with diabetic foot infection assessed as percent resistant isolates after 48 hrs by broth microdilution method; procedure, shortened: as §4

Question: `C[C@@H](O)[C@H]1C(=O)N2C(C(=O)O)=C(S[C@@H]3CN[C@H](C(=O)Nc4cccc(C(=O)O)c4)C3)[C@H](C)[C@H]12` [ERTAPENEM] was tested. Which Activity (Escherichia coli [1]) did it give?
Answer: 0%

Question: And the Activity (Klebsiella oxytoca [2])?
Answer: 0%

Question: And the Activity (Proteus vulgaris)?
Answer: 0%

Question: What about the MIC50 [3] of the same compound?
Answer: 4 µg/mL (≈ 8.41 µM)

Question: What about the MIC90 [3] of the same compound?
Answer: > 32 µg/mL

Question: And the MIC50 (Streptococcus pyogenes)?
Answer: ≤ 0.015 µg/mL

Question: And the MIC90 (Streptococcus pyogenes)?
Answer: ≤ 0.015 µg/mL

Question: What about the Activity [4] of the same compound?
Answer: 73%

Question: And the MIC50 (Escherichia coli [5])?
Answer: ≤ 0.015 µg/mL

Question: What about the MIC90 (Escherichia coli [5]) of the same compound?
Answer: 0.06 µg/mL (≈ 0.126 µM)

Question: And the MIC50 (Klebsiella aerogenes)?
Answer: 0.06 µg/mL (≈ 0.126 µM)

Question: What about the MIC90 (Klebsiella aerogenes) of the same compound?
Answer: 0.5 µg/mL (≈ 1.05 µM)

Question: And the MIC50 (Klebsiella oxytoca [6])?
Answer: ≤ 0.015 µg/mL

Question: What about the MIC90 (Klebsiella oxytoca [6]) of the same compound?
Answer: ≤ 0.015 µg/mL

Question: What about the MIC50 (Klebsiella pneumoniae) of the same compound?
Answer: ≤ 0.015 µg/mL

Question: What about the MIC90 (Klebsiella pneumoniae) of the same compound?
Answer: ≤ 0.015 µg/mL

Question: What about the MIC50 (Corynebacterium jeikeium [7]) of the same compound?
Answer: 1 µg/mL (≈ 2.1 µM)

Question: What about the MIC90 (Corynebacterium jeikeium [7]) of the same compound?
Answer: 32 µg/mL (≈ 67.3 µM)

Question: What about the MIC50 (Corynebacterium xerosis [8]) of the same compound?
Answer: 0.5 µg/mL (≈ 1.05 µM)

Question: And the MIC90 (Corynebacterium xerosis [8])?
Answer: 1 µg/mL (≈ 2.1 µM)

Question: What about the MIC50 (Staphylococcus aureus) of the same compound?
Answer: 2 µg/mL (≈ 4.21 µM)

Question: What about the MIC90 (Staphylococcus aureus) of the same compound?
Answer: > 32 µg/mL

Question: What does the source list for `C[C@@H](O)[C@H]1C(=O)N2C(C(=O)O)=C(SCCNC=N)C[C@H]12` [IMIPENEM ANHYDROUS]?
Answer: Activity (Escherichia coli [1]): 0%; Activity (Klebsiella oxytoca [2]): 0%; Activity (Proteus vulgaris): 0%; Activity (Corynebacterium jeikeium [9]): 30%; Activity [10]: 30%; Activity (Corynebacterium striatum): 0%; Activity (Corynebacterium accolens): 0%; MIC50 [3]: 0.06 µg/mL (≈ 0.2 µM); MIC90 [3]: 16 µg/mL (≈ 53.4 µM); MIC50 (Streptococcus pyogenes): ≤ 0.015 µg/mL; MIC90 (Streptococcus pyogenes): ≤ 0.015 µg/mL; Activity (Corynebacterium xerosis [11]): 0%; Activity [4]: 73%; MIC50 (Escherichia coli [5]): 0.125 µg/mL (≈ 0.418 µM); MIC90 (Escherichia coli [5]): 0.25 µg/mL (≈ 0.835 µM); MIC50 (Klebsiella aerogenes): 1 µg/mL (≈ 3.34 µM); MIC90 (Klebsiella aerogenes): 2 µg/mL (≈ 6.68 µM); MIC50 (Klebsiella oxytoca [6]): 0.25 µg/mL (≈ 0.835 µM); MIC90 (Klebsiella oxytoca [6]): 1 µg/mL (≈ 3.34 µM); MIC50 (Klebsiella pneumoniae): 0.25 µg/mL (≈ 0.835 µM); MIC90 (Klebsiella pneumoniae): 1 µg/mL (≈ 3.34 µM); MIC50 (Corynebacterium jeikeium [7]): 0.25 µg/mL (≈ 0.835 µM); MIC90 (Corynebacterium jeikeium [7]): 32 µg/mL (≈ 107 µM); MIC50 (Corynebacterium xerosis [8]): 0.03 µg/mL (≈ 0.1 µM); MIC90 (Corynebacterium xerosis [8]): 0.125 µg/mL (≈ 0.418 µM); MIC50 (Staphylococcus aureus): 0.25 µg/mL (≈ 0.835 µM); MIC90 (Staphylococcus aureus): 4 µg/mL (≈ 13.4 µM)

Question: For `C[C@@H](O)[C@H]1C(=O)N2C(C(=O)O)=C(S[C@@H]3CN[C@H](C(=O)N(C)C)C3)[C@H](C)[C@H]12` [MEROPENEM], which Activity (Escherichia coli [1]) is on record?
Answer: 0%

Question: What about the Activity (Klebsiella oxytoca [2]) of the same compound?
Answer: 0%

Question: What about the Activity (Proteus vulgaris) of the same compound?
Answer: 0%

Question: And the Activity (Corynebacterium jeikeium [9])?
Answer: 20%

Question: And the Activity [10]?
Answer: 20%

Question: What about the Activity (Corynebacterium striatum) of the same compound?
Answer: 0%

Question: What about the Activity (Corynebacterium accolens) of the same compound?
Answer: 0%

Question: What about the MIC50 [3] of the same compound?
Answer: 1 µg/mL (≈ 2.61 µM)

Question: And the MIC90 [3]?
Answer: 32 µg/mL (≈ 83.4 µM)

Question: What about the MIC50 (Streptococcus pyogenes) of the same compound?
Answer: ≤ 0.015 µg/mL

Question: What about the MIC90 (Streptococcus pyogenes) of the same compound?
Answer: ≤ 0.015 µg/mL

Question: What about the Activity (Corynebacterium xerosis [11]) of the same compound?
Answer: 0%

Question: What about the Activity [4] of the same compound?
Answer: 73%

Question: What about the MIC50 (Escherichia coli [5]) of the same compound?
Answer: 0.03 µg/mL (≈ 0.0782 µM)

Question: What about the MIC90 (Escherichia coli [5]) of the same compound?
Answer: 0.03 µg/mL (≈ 0.0782 µM)

Question: And the MIC50 (Klebsiella aerogenes)?
Answer: 0.06 µg/mL (≈ 0.156 µM)

Question: And the MIC90 (Klebsiella aerogenes)?
Answer: 0.5 µg/mL (≈ 1.3 µM)

Question: And the MIC50 (Klebsiella oxytoca [6])?
Answer: 0.03 µg/mL (≈ 0.0782 µM)

Question: What about the MIC90 (Klebsiella oxytoca [6]) of the same compound?
Answer: 0.06 µg/mL (≈ 0.156 µM)

Question: What about the MIC50 (Klebsiella pneumoniae) of the same compound?
Answer: 0.03 µg/mL (≈ 0.0782 µM)

Question: And the MIC90 (Klebsiella pneumoniae)?
Answer: 0.06 µg/mL (≈ 0.156 µM)

Question: And the MIC50 (Corynebacterium jeikeium [7])?
Answer: 1 µg/mL (≈ 2.61 µM)

Question: What about the MIC90 (Corynebacterium jeikeium [7]) of the same compound?
Answer: 16 µg/mL (≈ 41.7 µM)

Question: And the MIC50 (Corynebacterium xerosis [8])?
Answer: 0.125 µg/mL (≈ 0.326 µM)

Question: What about the MIC90 (Corynebacterium xerosis [8]) of the same compound?
Answer: 0.25 µg/mL (≈ 0.652 µM)

Question: What about the MIC50 (Staphylococcus aureus) of the same compound?
Answer: 2 µg/mL (≈ 5.22 µM)

Question: What about the MIC90 (Staphylococcus aureus) of the same compound?
Answer: 16 µg/mL (≈ 41.7 µM)
